Source: PubChem BioAssay
Only a selection was taken, and hits are over-represented in it overall.
UPR CHOP act: activators of apoptotic CHOP UPR arm, primary screen, cell-based, CHO-CHOP luciferase reporter, luminescence, uHTS | UPR activation; percent of tunicamycin response over DMSO baseline | activation, % at 10 µM | actives 0.34% (n = 330,000) | AID 449763, 2010;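 active = at 10 µM dose, activation of 40% or more, normalized to positive control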
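Assay system: CHO cells with stable CHOP pathway luciferase reporter; Buffer or medium: F12 plus 10% serum; Times: 16-18 h cell attachment, then 6 h compound exposure, 37 °C; Signal: luciferase luminescence; Read-out basis: percent activation relative to tunicamycin control; Control set: tunicamycin high control, DMSO low control.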
CHOP inh: inhibitors of CHOP promoter induction, primary screen, cell-based, unfolded protein response, luciferase reporter. actives 3.8% (n = 220,000). inhibition, % at 10 µM. AID 2732, 2010. CHO-K1 CHOP-promoter luciferase, tunicamycin-induced, 15-18 h;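 active = compounds that reduced the stress-induced luciferase reporter signal by more than about 70% of percent inhibition, limit read from the data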
H9c2 protect: cardioprotection against H2O2-induced cell death, primary screen, uHTS, H9c2 cells, ATPLite luminescence | H9c2 cardiomyocytes, H2O2 injury protection, 2 h | protection from H2O2 cell death, % at 20 µM | actives 0.63% (n = 360,000);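 active = compounds giving at least 50% protection of heart cells from peroxide-induced death in the single-dose screen, raw or plate-pattern-corrected value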
UPR XBP1 act: activators of adaptive XBP1 UPR arm, primary screen, cell-based, CHO-XBP1 luciferase reporter, luminescence, uHTS | IRE1-XBP1 UPR activation; percent of tunicamycin response, DMSO as zero | activation, % at 20 µM | actives 0.33% (n = 330,000) | AID 463104, 2010;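 active = versus positive control, 20 µM dose yields 30% or more activation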
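Material: IRE1-XBP1 luciferase reporter CHO line / Quantity: one thousand reporter cells per well / Buffer or medium: F12 with 10% serum / Compound: 20 µM single concentration, DMSO 1% / Times: 6 h treatment, 37 °C / Detection: Steady-Glo luciferase glow luminescence, 10 min after reagent addition / Benchmarks: tunicamycin high, DMSO low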
hiPSC survival: enhancers of single-cell hiPSC survival, primary screen, ATPlite luminescence; 100% = ROCK inhibitor wells, 0% = DMSO; survival enhancement, % at 20 µM; actives 0.044% (n = 360,000); AID 602274, 2012; in the data active = survival enhancement above about 18%;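 note: cells exposed to compounds for 16 hours before the ATP read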
CHOP inh conf: retest of CHOP induction inhibitors, confirmation, cell-based | actives 45% (n = 2,100) | inhibition, % at 10 µM | shares compounds with CHOP inh | CHO-CHOP promoter luciferase reporter, tunicamycin-induced, luminescence | AID 504437, 2011;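 active = mean of three repeat readings of reporter signal inhibition above a set limit, cut at about 70% in these data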
Large screens that a line does not name were inactive (follow-up assays come after a bar, where shown).

C[C@@H](CO)NC(=O)c1[nH]cnc1C(=O)Nc1cccc(Cl)c1	none (no result: UPR CHOP act, CHOP inh, UPR XBP1 act)
COC(=O)c1sc(-c2ccccc2)cc1NC(=O)c1ccc(OC)cc1	none
CCOc1cc(S(=O)(=O)Nc2ccccc2CC)ccc1Cl	CHOP inh 102 | CHOP inh conf 77
O=Cc1ccc(Sc2nnc(-c3ccccc3)o2)c([N+](=O)[O-])c1	CHOP inh 97 | CHOP inh conf inactive
CC(C)Cn1cc(-c2cccc3nccn23)cn1	none (no result: UPR CHOP act, CHOP inh, UPR XBP1 act)
COc1ccc(-n2nnnc2C(c2ccnc3ccccc23)N2CCN(C/C=C/c3ccccc3)CC2)cc1 (stereo not given)	none (no result: UPR CHOP act, CHOP inh, UPR XBP1 act)
O=C(COC(=O)c1cc(=O)[nH]c2ccccc12)Nc1nc(-c2ccc(F)cc2)cs1	none (no result: UPR CHOP act, CHOP inh, UPR XBP1 act)
O=c1oc2ccccc2c(Cl)c1CN1CCCCC1	CHOP inh 107 | CHOP inh conf 123
Cc1[nH]nc(N=CC2=C(O)CC(c3ccco3)CC2=O)c1-c1ccc(Cl)cc1 (stereo not given)	CHOP inh 105 | CHOP inh conf 80
Cc1ccnc(N(C(=O)c2cccs2)C(=O)c2cccs2)c1	none
COc1cc(/C=N/N2CCN(C3c4ccccc4-c4ccccc43)CC2)ccc1O	CHOP inh 106 | CHOP inh conf inactive
O=C(N/N=C/c1ccc(Br)s1)Nc1ccccc1	CHOP inh 97 | CHOP inh conf inactive
Cc1cc(SCC(=O)c2ccc3c(c2)OCO3)nc2ccccc12	none
COc1ccccc1CN=Cc1[nH]c2ccc(Br)c(Cl)c2c1O	none
Cc1cc(N2CCN(C(c3ccnc4ccccc34)c3nnnn3-c3c(C)cccc3C)CC2)c2ccccc2n1 (stereo not given)	none (no result: UPR CHOP act, CHOP inh, H9c2 protect, UPR XBP1 act)
Cc1cc2c(cc1C)CSC(c1ccc3ccccc3c1O)SC2	none
O=C(Nc1ccc2c(c1)OCCO2)C1c2ccccc2OCC(=O)N1CCc1c[nH]c2ccccc12 (stereo not given)	none (no result: UPR CHOP act, CHOP inh, H9c2 protect, UPR XBP1 act)
Cn1c(=O)c([N+](=O)[O-])c(-n2ccnc2)c2ccccc21	CHOP inh 103 | CHOP inh conf inactive
C=CCn1c(=O)[nH]c2cc(C(=O)N3CCN(c4cc(C)ccc4C)CC3)ccc2c1=O	CHOP inh 97 | CHOP inh conf inactive
CCOC(=O)c1c(C)[nH]c(O)c1C=Nc1ccc(Cl)cc1	CHOP inh 103, H9c2 protect 52 | CHOP inh conf 110
Cc1ccc(N2CC(=O)Nc3c(oc4nc(-c5ccccc5)cc(C)c34)C2=O)cc1	CHOP inh 97 | CHOP inh conf inactive
CC(C)(C)c1ccc(CN2N=Nc3ccccc3S2(=O)=O)cc1	CHOP inh 108 | CHOP inh conf 124
Cc1cccc(C)c1C(O)c1ncc(-c2cccc3ccccc23)[nH]1 (stereo not given)	none (no result: UPR CHOP act, CHOP inh, UPR XBP1 act)
Cc1csc(NC(=O)Cc2coc3cc(C)c(C(C)C)cc23)n1	CHOP inh 99 | CHOP inh conf inactive
CCOc1ccc2nc(NCCNC(=O)Nc3cccc(C)c3)c(C#N)cc2c1	CHOP inh 103 | CHOP inh conf inactive
O=C(Nc1ccc(Cl)cc1)Nc1ccc(Br)cn1	none (no result: CHOP inh)
COc1ccc2c3c(cccc13)C(=O)N(O)C2=O	CHOP inh 102 (no result: UPR CHOP act, UPR XBP1 act) | CHOP inh conf 108
CCc1ccc(OCCNC(=O)c2ccccc2SCc2ccccc2)cc1	CHOP inh 99 | CHOP inh conf 91
CC(C)Oc1ccc(CNC(=S)N/N=C/c2ccc([N+](=O)[O-])cc2)cc1	CHOP inh 98 | CHOP inh conf 102
CCC(=O)N1CCC(C)(C(=O)Nc2nccc3ccccc23)C1 (stereo not given)	none (no result: UPR CHOP act, CHOP inh, UPR XBP1 act)
Cc1ccccc1N1CCN(c2ncnc3c2cnn3Cc2ccc(Cl)cc2)CC1	none
CCCS(=O)(=O)NC(=O)C1(C)CCCN(C(=O)c2c(-c3ccccc3)noc2C)C1 (stereo not given)	none (no result: UPR CHOP act, CHOP inh, UPR XBP1 act)
C=CCOC(=O)C1=C(C)NC(SCC)=C(C#N)C1c1ccc(Cl)cc1 (stereo not given)	CHOP inh 102 | CHOP inh conf inactive
CCOC(=O)CN(C(=O)CSc1nnc2c(n1)[nH]c1ccccc12)c1ccccc1	none
